Source: ChEMBL document CHEMBL1140909 (J Med Chem, 2009)
Activity calls are given as the source filed them. No cut-off for these calls is given here.

Columns and labels:
[1] = molecular target: 72 kDa type IV collagenase (Homo sapiens) (UniProt P08253); assay: Stimulation of MMP2 activity in CB1 receptor knockout HUVEC assessed as increase in enzyme activity at 100 nM relative to control; type: cell-based
Procedure, shortened: (§1)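 HUVEC or CB1 siRNA-knockdown HUVEC (electroporated, 1.5 µg siRNA) grown to 90% confluence in six-well plates, treated with drug (optionally with 1 µM O-1918) with or without UV irradiation (1-15 min, 280-315 nm), 24 h at 37 °C. Conditioned media mixed with DQ gelatin (6 µg/mL), 24 h at 37 °C dark; fluorescence 485/530 nm against collagenase standard curve; triplicate; percent over vehicle, mean ± SEM of three experiments.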

[2] = molecular target: 72 kDa type IV collagenase (Homo sapiens) (UniProt P08253); assay: Stimulation of MMP2 activity in CB1 receptor knockout HUVEC assessed as increase in enzyme activity at 10 nM relative to control; type: cell-based; procedure, shortened: as §1
[3] = molecular target: 72 kDa type IV collagenase (Homo sapiens) (UniProt P08253); assay: Stimulation of MMP2 activity in HUVEC assessed as increase in enzyme activity at 1 uM relative to control; procedure, shortened: as §1
[4] = molecular target: Matrix metalloproteinase-9 (Homo sapiens) (UniProt P14780); assay: Stimulation of MMP9 activity in CB1 receptor knockout HUVEC assessed as increase in enzyme activity at 10 nM relative to control; procedure, shortened: as §1
[5] = molecular target: Matrix metalloproteinase-9 (Homo sapiens) (UniProt P14780); assay: Stimulation of MMP9 activity in HUVEC assessed as increase in enzyme activity at 10 nM relative to control; type: cell-based; procedure, shortened: as §1
[6] = molecular target: 72 kDa type IV collagenase (Homo sapiens) (UniProt P08253); assay: Stimulation of MMP2 activity in HUVEC assessed as increase in enzyme activity at 10 nM relative to control; type: cell-based; procedure, shortened: as §1
[7] = molecular target: Matrix metalloproteinase-9 (Homo sapiens) (UniProt P14780); assay: Stimulation of MMP9 activity in CB1 receptor knockout HUVEC assessed as increase in enzyme activity at 1 uM relative to control; type: cell-based; procedure, shortened: as §1
[8] = molecular target: 72 kDa type IV collagenase (Homo sapiens) (UniProt P08253); assay: Stimulation of MMP2 activity in CB1 receptor knockout HUVEC assessed as increase in enzyme activity at 1 uM relative to control; type: cell-based; procedure, shortened: as §1
[9] = molecular target: 72 kDa type IV collagenase (Homo sapiens) (UniProt P08253); assay: Stimulation of MMP2 activity in HUVEC assessed as increase in enzyme activity at 100 nM relative to control; procedure, shortened: as §1
[10] = molecular target: Matrix metalloproteinase-9 (Homo sapiens) (UniProt P14780); assay: Stimulation of MMP9 activity in HUVEC assessed as increase in enzyme activity at 100 nM relative to control; procedure, shortened: as §1
[11] = molecular target: Matrix metalloproteinase-9 (Homo sapiens) (UniProt P14780); assay: Stimulation of MMP9 activity in CB1 receptor knockout HUVEC assessed as increase in enzyme activity at 100 nM relative to control; procedure, shortened: as §1
[12] = molecular target: Matrix metalloproteinase-9 (Homo sapiens) (UniProt P14780); assay: Stimulation of MMP9 activity in HUVEC assessed as increase in enzyme activity at 1 uM relative to control; type: cell-based; procedure, shortened: as §1
[13] = system: HUVEC; assay: Stimulation of angiogenesis of irradiated HUVEC assessed as increase in cord length formation after 36 hrs by Matrigel based tube formation assay; type: functional, cell-based; details: Homo sapiens
Procedure, shortened: (§2)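 HUVEC or CB1 siRNA-knockdown HUVEC at 90% confluence harvested with versene, spun 600g 5 min, resuspended in serum-free RPMI 1640 with drug (optionally 1 µM O-1918); 40 000 cells/well on gelled 1:1 RPMI/Matrigel, with or without UV irradiation, 36 h at 37 °C. Fixed with Diff-Quick; total tube length from three random 10× fields; triplicate, three experiments; percent increase over vehicle, mean ± SEM; bFGF 5 ng/mL positive control.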

[14] = system: HUVEC; assay: Increase in cell migration of irradiated HUVEC at 10 nM relative to control; type: functional, Homo sapiens
Procedure, shortened: (§3)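 Cells harvested with versene, resuspended in RPMI 1640 with 0.1% BSA; 30 000 cells loaded in bottom well of 48-well microchemotaxis chamber under collagen IV-coated (0.1 mg/mL) 10 µm polyester filter, inverted 2 h at 37 °C; upper wells given drug in RPMI/0.1% BSA, 6 h at 37 °C. Filters fixed and stained with Diff-Quick; migrated cells counted at well centre, ×20. UV irradiation 1-15 min at 280-315 nm, 10 in. distance.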

[15] = molecular target: 72 kDa type IV collagenase (Homo sapiens) (UniProt P08253); assay: Stimulation of MMP2 activity in CB1 receptor knockout HUVEC assessed as increase in enzyme activity in presence of 1 uM anandamide receptor antagonist O-1918 relative to control; type: functional, cell-based; procedure, shortened: as §1
[16] = system: HUVEC; assay: Stimulation of angiogenesis of CB1 receptor knockout irradiated HUVEC assessed as increase in cord length formation after 36 hrs by Matrigel based tube formation assay; type: functional, cell-based; details: Homo sapiens; procedure, shortened: as §2
[17] = system: HUVEC; assay: Stimulation of angiogenesis of irradiated CB1 receptor knockout HUVEC assessed as increase in cord length formation after 36 hrs at 10 nM by Matrigel based tube formation assay; type: functional, Homo sapiens; procedure, shortened: as §2
[18] = system: HUVEC; assay: Stimulation of angiogenesis of HUVEC assessed as increase in cord length formation after 36 hrs by Matrigel based tube formation assay; type: functional, cell-based; details: Homo sapiens; procedure, shortened: as §2
[19] = system: HUVEC; assay: Stimulation of angiogenesis of irradiated CB1 receptor knockout HUVEC assessed as increase in cord length formation after 36 hrs at 1 uM by Matrigel based tube formation assay; type: functional, Homo sapiens; procedure, shortened: as §2
[20] = system: HUVEC; assay: Increase in cell migration of irradiated HUVEC at 1 uM relative to control; type: functional, Homo sapiens; procedure, shortened: as §3
[21] = system: HUVEC; assay: Stimulation of angiogenesis of CB1 receptor knockout HUVEC assessed as increase in cord length formation after 36 hrs by Matrigel based tube formation assay; type: functional, Homo sapiens; procedure, shortened: as §2
[22] = system: HUVEC; assay: Increase in cell migration of irradiated HUVEC at 100 nM relative to control; type: functional, Homo sapiens; procedure, shortened: as §3
[23] = system: HUVEC; assay: Stimulation of angiogenesis of irradiated CB1 receptor knockout HUVEC assessed as increase in cord length formation after 36 hrs at 1 uM in presence of 1 uM anandamide receptor antagonist O-1918 by Matrigel based tube formation assay; type: functional, cell-based; details: Homo sapiens; procedure, shortened: as §2
[24] = system: HUVEC; assay: Stimulation of angiogenesis of irradiated CB1 receptor knockout HUVEC assessed as increase in cord length formation after 36 hrs at 100 nM by Matrigel based tube formation assay; type: functional, Homo sapiens; procedure, shortened: as §2
[25] = molecular target: Matrix metalloproteinase-9 (Homo sapiens) (UniProt P14780); assay: Stimulation of MMP9 activity in CB1 receptor knockout HUVEC assessed as increase in enzyme activity in presence of 1 uM anandamide receptor antagonist O-1918 relative to control; type: functional, cell-based; procedure, shortened: as §1
[26] = molecular target: Cannabinoid receptor 1 (Homo sapiens, UniProt P21554); assay: Displacement of [3H]CP-55-940 from human recombinant CB1 receptor expressed in COS cells; type: cell-based
[27] = molecular target: Cannabinoid receptor 2 (Homo sapiens, UniProt P34972); assay: Displacement of [3H]CP-55-940 from human recombinant CB2 receptor expressed in COS cells; type: cell-based
Sequence of Cannabinoid receptor 2 (P34972 whole entry): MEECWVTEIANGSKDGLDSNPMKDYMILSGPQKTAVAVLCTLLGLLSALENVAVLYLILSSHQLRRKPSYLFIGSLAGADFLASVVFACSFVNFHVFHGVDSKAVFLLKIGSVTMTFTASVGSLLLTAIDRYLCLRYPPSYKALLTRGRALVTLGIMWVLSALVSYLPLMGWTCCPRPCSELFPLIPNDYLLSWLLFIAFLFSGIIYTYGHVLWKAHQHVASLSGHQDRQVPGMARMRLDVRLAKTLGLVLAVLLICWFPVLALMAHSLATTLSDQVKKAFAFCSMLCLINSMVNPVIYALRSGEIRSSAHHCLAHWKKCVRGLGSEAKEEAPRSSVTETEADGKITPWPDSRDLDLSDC

Sequence of Matrix metalloproteinase-9 (Homo sapiens) (P14780 whole entry): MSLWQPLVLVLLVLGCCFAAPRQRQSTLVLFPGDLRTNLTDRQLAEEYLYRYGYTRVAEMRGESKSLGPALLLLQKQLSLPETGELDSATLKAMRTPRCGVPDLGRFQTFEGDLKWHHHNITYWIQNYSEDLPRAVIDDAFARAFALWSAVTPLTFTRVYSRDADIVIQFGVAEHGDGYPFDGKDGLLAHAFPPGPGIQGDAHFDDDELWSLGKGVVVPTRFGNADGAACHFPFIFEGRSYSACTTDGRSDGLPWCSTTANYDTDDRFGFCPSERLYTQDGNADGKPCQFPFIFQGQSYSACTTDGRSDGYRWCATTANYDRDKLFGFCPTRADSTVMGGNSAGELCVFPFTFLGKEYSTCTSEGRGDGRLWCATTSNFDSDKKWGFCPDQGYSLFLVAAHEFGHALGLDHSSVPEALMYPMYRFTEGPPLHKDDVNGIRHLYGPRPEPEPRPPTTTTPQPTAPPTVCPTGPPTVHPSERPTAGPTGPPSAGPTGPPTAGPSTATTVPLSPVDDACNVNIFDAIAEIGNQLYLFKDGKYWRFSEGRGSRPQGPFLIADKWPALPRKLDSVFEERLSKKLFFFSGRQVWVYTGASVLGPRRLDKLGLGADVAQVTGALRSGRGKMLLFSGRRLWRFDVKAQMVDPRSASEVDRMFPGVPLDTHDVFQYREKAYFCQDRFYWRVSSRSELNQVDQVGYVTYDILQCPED
Sequence of 72 kDa type IV collagenase (Homo sapiens) (P08253 110-660 limits assumed): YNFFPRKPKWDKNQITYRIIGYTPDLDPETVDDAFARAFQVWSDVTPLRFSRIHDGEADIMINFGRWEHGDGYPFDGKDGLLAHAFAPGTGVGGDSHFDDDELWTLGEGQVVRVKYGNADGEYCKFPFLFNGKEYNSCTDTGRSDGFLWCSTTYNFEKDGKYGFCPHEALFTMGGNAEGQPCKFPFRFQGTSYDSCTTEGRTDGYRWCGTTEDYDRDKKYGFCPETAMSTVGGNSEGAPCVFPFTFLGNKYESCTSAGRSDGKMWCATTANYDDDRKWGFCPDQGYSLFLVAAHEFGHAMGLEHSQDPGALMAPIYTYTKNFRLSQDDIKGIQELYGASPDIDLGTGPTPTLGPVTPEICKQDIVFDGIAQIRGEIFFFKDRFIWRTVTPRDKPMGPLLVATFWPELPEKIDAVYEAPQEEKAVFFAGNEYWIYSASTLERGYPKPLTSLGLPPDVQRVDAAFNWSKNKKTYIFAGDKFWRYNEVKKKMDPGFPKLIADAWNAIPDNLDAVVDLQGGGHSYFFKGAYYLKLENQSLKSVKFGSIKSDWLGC
Sequence of Cannabinoid receptor 1 (P21554 whole entry): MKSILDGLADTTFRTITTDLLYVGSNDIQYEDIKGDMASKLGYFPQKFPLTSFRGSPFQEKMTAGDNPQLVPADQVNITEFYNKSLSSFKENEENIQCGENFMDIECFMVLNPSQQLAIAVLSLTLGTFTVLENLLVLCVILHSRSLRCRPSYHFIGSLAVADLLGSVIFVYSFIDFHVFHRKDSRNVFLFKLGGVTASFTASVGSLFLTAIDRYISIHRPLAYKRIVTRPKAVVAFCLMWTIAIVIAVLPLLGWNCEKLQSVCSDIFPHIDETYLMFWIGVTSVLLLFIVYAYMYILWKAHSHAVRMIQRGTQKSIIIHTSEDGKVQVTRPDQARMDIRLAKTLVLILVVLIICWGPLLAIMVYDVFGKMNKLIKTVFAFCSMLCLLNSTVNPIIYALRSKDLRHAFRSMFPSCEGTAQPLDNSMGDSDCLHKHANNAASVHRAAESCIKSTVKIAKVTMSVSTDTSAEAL

Structure (SMILES)	Activity [1]	Activity [2]	Activity [3]	Activity [4]	Activity [5]	Activity [6]	Activity [7]	Activity [8]	Activity [9]	Activity [10]	Activity [11]	Activity [12]	Activity [14] [%]	Activity [15]	Activity [16]	Activity [20] [%]	Activity [22] [%]	Activity [25]	other results
CCCCC/C=C\C/C=C\C/C=C\C/C=C\CCCC(=O)N[C@H](C)CO	33%	10%	20%	25%	20%	5%	33%	25%	28%	5%	10%	28%							
C[C@H](CO)NC(=O)CCC/C=C\C/C=C\C/C=C\C/C=C\CCOC(=O)c1cc(I)ccc1N=[N+]=[N-]	inactive	inactive	inactive	inactive	inactive	inactive	inactive	inactive	inactive	inactive	inactive	inactive	18	inactive	Dose-dependent effect	54	35	inactive	Activity [13]: Active; Activity [17]: 21%; Activity [18]: Dose-dependent effect; Activity [19]: 47%; Activity [21]: 8%; Activity [23]: inactive; Activity [24]: 30%
C[C@H](CO)NC(=O)CCC/C=C\C/C=C\C/C=C\C/C=C\CCOC(=O)c1cccc2c1OC(C)(C(C)(C)C)O2 (stereo partly drawn)	inactive	inactive	inactive	inactive	inactive	inactive	inactive	inactive	inactive	inactive	inactive	inactive	27	inactive	Active	55	40	inactive	Ki [26]: 2800 nM; Activity ([21]; Homo sapiens): Active; Ki [27]: 1020 nM
